Test results: paper PMC7606739 (FASEB journal : official publication of the Federation of …, 2020)

Legend:
[1] = target: T1, human 12-LOX (Human ALOX12) (Homo sapiens, UniProt P18054); assay: biochemical
T1 sequence (P18054 1-663): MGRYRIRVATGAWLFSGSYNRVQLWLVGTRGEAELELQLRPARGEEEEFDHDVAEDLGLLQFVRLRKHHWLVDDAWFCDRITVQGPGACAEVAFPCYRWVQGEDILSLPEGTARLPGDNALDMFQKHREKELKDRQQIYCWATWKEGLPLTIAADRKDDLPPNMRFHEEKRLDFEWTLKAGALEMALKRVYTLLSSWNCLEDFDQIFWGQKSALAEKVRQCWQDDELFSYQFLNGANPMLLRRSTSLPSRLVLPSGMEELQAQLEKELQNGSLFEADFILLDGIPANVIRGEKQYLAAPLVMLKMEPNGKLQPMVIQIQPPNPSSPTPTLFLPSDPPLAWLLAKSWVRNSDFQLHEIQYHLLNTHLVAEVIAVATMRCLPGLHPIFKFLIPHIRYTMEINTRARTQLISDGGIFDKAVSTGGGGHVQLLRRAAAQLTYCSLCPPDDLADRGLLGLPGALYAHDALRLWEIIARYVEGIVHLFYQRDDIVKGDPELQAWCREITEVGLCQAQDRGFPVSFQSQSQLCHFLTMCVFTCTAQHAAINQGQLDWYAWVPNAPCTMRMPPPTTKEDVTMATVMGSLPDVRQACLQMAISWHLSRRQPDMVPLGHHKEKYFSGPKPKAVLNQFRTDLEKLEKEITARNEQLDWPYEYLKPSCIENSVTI

[2] = target: T2, zebrafish 12-LOX (zf12-LOX, Alox12) (Danio rerio, UniProt A0ACM8Q0F4); assay: UV-Vis lipoxygenase rate assay; format: biochemical
T2 sequence (A0ACM8Q0F4 1-670): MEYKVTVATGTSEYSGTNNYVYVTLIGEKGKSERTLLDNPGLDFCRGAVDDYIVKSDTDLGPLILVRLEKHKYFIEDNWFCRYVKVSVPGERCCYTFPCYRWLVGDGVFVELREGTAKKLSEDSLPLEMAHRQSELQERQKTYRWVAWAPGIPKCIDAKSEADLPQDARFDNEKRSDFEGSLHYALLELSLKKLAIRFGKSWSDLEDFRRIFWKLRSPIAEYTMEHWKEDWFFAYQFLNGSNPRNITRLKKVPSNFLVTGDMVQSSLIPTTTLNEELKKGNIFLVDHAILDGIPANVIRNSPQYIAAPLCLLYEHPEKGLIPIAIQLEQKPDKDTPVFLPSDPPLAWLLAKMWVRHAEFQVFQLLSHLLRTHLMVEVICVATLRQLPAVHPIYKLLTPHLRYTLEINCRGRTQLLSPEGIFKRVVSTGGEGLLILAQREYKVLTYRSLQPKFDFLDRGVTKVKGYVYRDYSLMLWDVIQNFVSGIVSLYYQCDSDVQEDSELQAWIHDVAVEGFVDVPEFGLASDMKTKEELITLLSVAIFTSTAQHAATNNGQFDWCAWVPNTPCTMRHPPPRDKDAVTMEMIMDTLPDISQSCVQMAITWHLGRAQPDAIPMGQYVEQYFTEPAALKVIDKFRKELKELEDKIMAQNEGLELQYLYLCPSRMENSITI
Outline: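 N-terminal 6xHis-tagged zf12-LOX, expressed from a pFastBac construct, purified on nickel-iminodiacetic acid agarose (>90% pure by SDS-PAGE). Reaction in 25 mM HEPES (pH 8.00), 0.01% Triton X-100, 10 μM arachidonic acid, run as a steady-state kinetic UV-Vis assay. Enzymatic rate measured at six inhibitor concentrations in triplicate; IC50 from a hyperbolic saturation curve fit of rate versus concentration.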

Structure (SMILES): CNc1oc(-c2cccc3ccccc23)nc1C#N [ML351]
- IC50 [1]: > 50 µM
- IC50 [2]: > 100 µM
